Assay results reported in ChEMBL document CHEMBL5329172, “Chloroacetamide fragment library screening identifies new scaffolds for covalent inhibition of the TEAD·YAP1 interaction” (RSC Med Chem, 2023).
Activity calls are given as the source filed them. The rule behind the calls is not given here.

Columns and labels:
[1] = target: T1, Transcriptional coactivator YAP1/Transcriptional enhancer factor TEF-1 (Homo sapiens) (UniProt P46937+P28347); assay: (§1) Covalent inhibition of TEAD1 (209 to 426 residues) (unknown origin) expressed in Escherichia coli BL21 (DE3) cells/FAM-labelled YAP1 (60 to 99 residues)(unknown origin) protein-protein interaction assessed as protein-compound adduct formation at 100 uM incubated for 24 hrs at 4 degree C followed by mass spectrometry analysis
T1 sequence (P28347 whole entry, looked up, the tested form may be a part): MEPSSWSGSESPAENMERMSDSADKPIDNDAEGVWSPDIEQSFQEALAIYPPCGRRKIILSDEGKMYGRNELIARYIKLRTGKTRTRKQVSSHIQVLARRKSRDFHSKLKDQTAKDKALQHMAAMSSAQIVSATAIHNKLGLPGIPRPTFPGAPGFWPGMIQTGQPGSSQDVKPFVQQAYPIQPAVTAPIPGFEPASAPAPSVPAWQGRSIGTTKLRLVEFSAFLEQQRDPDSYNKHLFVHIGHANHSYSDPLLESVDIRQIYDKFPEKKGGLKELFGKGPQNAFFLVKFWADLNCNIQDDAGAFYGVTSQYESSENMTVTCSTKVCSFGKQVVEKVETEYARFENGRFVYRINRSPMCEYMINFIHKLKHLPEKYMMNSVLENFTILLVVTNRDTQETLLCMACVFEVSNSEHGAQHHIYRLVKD
T1 sequence (P46937 whole entry, looked up, the tested form may be a part): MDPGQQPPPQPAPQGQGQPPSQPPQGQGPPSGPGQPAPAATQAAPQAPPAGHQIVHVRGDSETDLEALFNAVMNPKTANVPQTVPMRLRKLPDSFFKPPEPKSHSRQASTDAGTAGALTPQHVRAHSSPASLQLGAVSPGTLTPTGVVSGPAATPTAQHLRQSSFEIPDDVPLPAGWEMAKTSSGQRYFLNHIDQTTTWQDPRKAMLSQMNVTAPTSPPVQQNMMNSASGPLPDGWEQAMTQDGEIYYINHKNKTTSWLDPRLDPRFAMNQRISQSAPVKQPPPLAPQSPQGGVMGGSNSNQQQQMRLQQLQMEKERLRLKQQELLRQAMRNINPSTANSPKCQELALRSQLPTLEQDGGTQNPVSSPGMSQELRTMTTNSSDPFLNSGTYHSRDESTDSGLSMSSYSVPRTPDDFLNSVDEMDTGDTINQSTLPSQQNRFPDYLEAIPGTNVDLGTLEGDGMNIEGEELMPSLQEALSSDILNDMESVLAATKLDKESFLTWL
In short: (§2)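 Intact-protein MS: 2.5 μM protein (TEAD4 217–434 with GST cleaved, TEAD4C367S, TEAD1 209–426, TEAD2 217–447 or TEAD3 210–427) incubated with 100 μM compound in PBS for 24 h at 4 °C. Samples were centrifuged to remove precipitate, desalted on a C3 reverse-phase column with a water/acetonitrile 0.1% formic acid gradient, and masses were read by Q-TOF. Adduct peaks were reported as percent.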

[2] = target: Transcriptional coactivator YAP1/Transcriptional enhancer factor TEF-1 (Homo sapiens, UniProt P28347); assay: (§3) Inhibition of TEAD1 (209 to 426 residues) (unknown origin) expressed in Escherichia coli BL21 (DE3) cells/FAM-labelled YAP1 (60 to 99 residues)(unknown origin) protein-protein interaction preincubated for 24 hrs at 4 degree C with compound followed by fluorescent labelled YAP1 addition by fluorescence polarization assay
Transcriptional coactivator YAP1/Transcriptional enhancer factor TEF-1, sequence (P46937 whole entry, the tested form may be a part): as the sequence (P46937 whole entry, looked up, the tested form may be a part) above
Transcriptional coactivator YAP1/Transcriptional enhancer factor TEF-1, sequence (P28347 whole entry, the tested form may be a part): as the sequence (P28347 whole entry, looked up, the tested form may be a part) above
In short: (§4)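 FP: 64 nM TEAD4, TEAD4C367S, TEAD2 or TEAD3, or 250 nM TEAD1, was preincubated with compound for 24 h at 4 °C in PBS with 0.01% Triton X-100. FAM-YAP1 60–99 peptide (disulfide-crosslinked) was then added at 16 nM final. Polarization was read at ex 485/em 535 nm. Percent inhibition was taken relative to no-compound and no-protein controls. The single-point primary screen used 50 μM.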

TEAD2-YAP1 = TEAD2-YAP1 (Homo sapiens, UniProt Q15562); assay: as §3, with “TEAD2 (217” for “TEAD1 (209”, “447” for “426”; in short: as §4
TEAD2-YAP1, sequence (P46937 whole entry): as the sequence (P46937 whole entry, looked up, the tested form may be a part) above
TEAD2-YAP1, sequence (Q15562 whole entry): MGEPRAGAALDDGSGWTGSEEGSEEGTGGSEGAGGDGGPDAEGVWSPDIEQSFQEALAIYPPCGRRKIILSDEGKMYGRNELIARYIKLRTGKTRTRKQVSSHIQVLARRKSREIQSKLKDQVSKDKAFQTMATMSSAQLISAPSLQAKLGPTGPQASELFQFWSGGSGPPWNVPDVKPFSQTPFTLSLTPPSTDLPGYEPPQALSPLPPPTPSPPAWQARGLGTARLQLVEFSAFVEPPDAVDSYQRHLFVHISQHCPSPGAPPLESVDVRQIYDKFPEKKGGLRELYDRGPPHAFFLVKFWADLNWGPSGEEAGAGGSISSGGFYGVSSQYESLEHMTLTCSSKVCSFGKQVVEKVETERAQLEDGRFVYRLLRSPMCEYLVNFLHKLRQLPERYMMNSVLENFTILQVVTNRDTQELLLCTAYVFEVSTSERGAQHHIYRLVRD

YAP1-TEAD4 [3] = target: T2, YAP1-TEAD4 (Homo sapiens, UniProt Q15561); assay: as §3, with “GST-tagged TEAD4 (217” for “TEAD1 (209”, “434” for “426”, “TEAD4” for “compound”; in short: as §4
T2 sequence (P46937 whole entry): as the sequence (P46937 whole entry, looked up, the tested form may be a part) above
T2 sequence (Q15561 whole entry): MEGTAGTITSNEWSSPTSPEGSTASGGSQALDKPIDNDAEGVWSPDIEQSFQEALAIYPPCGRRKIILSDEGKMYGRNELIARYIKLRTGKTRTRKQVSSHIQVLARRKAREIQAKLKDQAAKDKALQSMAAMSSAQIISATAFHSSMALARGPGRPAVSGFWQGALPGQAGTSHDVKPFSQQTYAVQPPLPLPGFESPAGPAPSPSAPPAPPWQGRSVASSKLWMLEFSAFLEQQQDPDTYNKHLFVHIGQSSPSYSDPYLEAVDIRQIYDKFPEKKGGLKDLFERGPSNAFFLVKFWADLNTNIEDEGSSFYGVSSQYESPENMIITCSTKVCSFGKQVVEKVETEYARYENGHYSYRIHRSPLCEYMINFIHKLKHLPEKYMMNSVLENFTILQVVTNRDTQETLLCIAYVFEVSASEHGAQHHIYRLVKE

[4] = target: T3, TEAD3-YAP1 (Homo sapiens) (UniProt P46937+Q99594); assay: as §3, with “TEAD3 (210” for “TEAD1 (209”, “427” for “426”; in short: as §4
T3 sequence (P46937 whole entry, looked up): as the sequence (P46937 whole entry, looked up, the tested form may be a part) above
T3 sequence (Q99594 whole entry, looked up): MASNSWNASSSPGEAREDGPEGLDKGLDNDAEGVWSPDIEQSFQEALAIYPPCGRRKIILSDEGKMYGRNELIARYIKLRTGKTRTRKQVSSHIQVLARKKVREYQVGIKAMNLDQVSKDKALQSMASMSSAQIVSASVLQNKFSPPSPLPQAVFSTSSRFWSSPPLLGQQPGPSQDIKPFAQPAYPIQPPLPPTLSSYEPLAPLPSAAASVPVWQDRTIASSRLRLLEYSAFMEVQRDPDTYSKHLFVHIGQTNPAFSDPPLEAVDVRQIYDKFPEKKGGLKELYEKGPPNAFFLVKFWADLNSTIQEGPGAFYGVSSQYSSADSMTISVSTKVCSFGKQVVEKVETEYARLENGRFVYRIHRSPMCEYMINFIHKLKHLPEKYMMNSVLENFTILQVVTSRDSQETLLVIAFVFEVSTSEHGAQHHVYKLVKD

[5] = target: T4, YAP1-TEAD4 (Homo sapiens) (UniProt P46937+Q15561); assay: as §3, with “GST-tagged TEAD4 (217” for “TEAD1 (209”, “434” for “426”, “interaction assessed as maximum inhibition at 50 uM” for “interaction”, “TEAD4” for “compound”; in short: as §4
[6] = target: T4, YAP1-TEAD4 (Homo sapiens); assay: as §1, with “GST-tagged TEAD4 (217” for “TEAD1 (209”, “434” for “426”, “formation by second order rate constant, kinact/ki ratio” for “formation”, “0.5 to 6” for “24”; settings: time 0.5-6 hrs
In short: (§5)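 Kinetics by MS: 2.5 μM TEAD4 was incubated at 4 °C with 3.1–100 μM compound. Aliquots were quenched with 0.1 M formic acid at set times from 0.5 h upward and analysed by whole-protein MS. Adduct relative to unreacted protein was fit to 100×(1−e^(−kobs·t)) to give kobs. kobs versus concentration was fit hyperbolically for kinact and KI, or linearly for kinact/KI where no plateau was reached.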

Homo sapiens [7] = species on record: Homo sapiens; assay: as §1, with “GST-tagged TEAD4 C367S mutant” for “TEAD1 (209 to 426 residues)”, “(DE3)/FAM-labelled” for “(DE3) cells/FAM-labelled”; in short: as §2
Homo sapiens [8] = species on record: Homo sapiens; assay: as §3, with “GST-tagged TEAD4 C367S mutant” for “TEAD1 (209 to 426 residues)”, “TEAD4 C367S mutant” for “compound”; in short: as §4
[9] = target: T4, YAP1-TEAD4 (Homo sapiens); assay: as §3, with “GST-tagged TEAD4 (217” for “TEAD1 (209”, “434” for “426”, “interaction assessed maximum inhibition” for “interaction”, “48” for “24”, “TEAD4” for “compound”
In short: (§6)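 Time-course FP: 64 nM TEAD4 was preincubated with varying compound concentrations for 0.5, 6, 24 or 48 h at 4 °C in PBS with 0.01% Triton X-100. 16 nM FAM-YAP1 60–99 peptide was then added and polarization read at 485/535 nm, n = 2. Inhibition was taken relative to no-compound and no-protein controls.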

[10] = target: T1, Transcriptional coactivator YAP1/Transcriptional enhancer factor TEF-1 (Homo sapiens); assay: as §3; in short: as §4
[11] = target: T5, TEAD2-YAP1 (Homo sapiens) (UniProt P46937+Q15562); assay: as §3, with “TEAD2 (217” for “TEAD1 (209”, “447” for “426”; in short: as §4
T5 sequence (P46937 whole entry, looked up): as the sequence (P46937 whole entry, looked up, the tested form may be a part) above
T5 sequence (Q15562 whole entry, looked up): as the sequence (Q15562 whole entry) above

[12] = target: T4, YAP1-TEAD4 (Homo sapiens); assay: as §3, with “GST-tagged TEAD4 (217” for “TEAD1 (209”, “434” for “426”, “interaction assessed maximum inhibition” for “interaction”, “6” for “24”, “TEAD4” for “compound”; in short: as §6
[13] = target: T4, YAP1-TEAD4 (Homo sapiens); assay: as §1, with “GST-tagged TEAD4 (217” for “TEAD1 (209”, “434” for “426”, “formation by measuring reaction half life” for “formation”, “0.5 to 6” for “24”; settings: time 0.5-6 hrs; in short: as §5
S2 = assay: Inhibition of uPAR (unknown origin) expressed in S2 cells/FAM-labelled alpha-helical peptide AE-147 (unknown origin) protein-protein interaction preincubated for 24 hrs at 4 degree C with uPAR followed by fluorescent labelled AE-147 addition by fluorescence polarization assay; settings: Homo sapiens
In short: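 Counter-screen FP: 250 nM uPAR lacking the GPI anchor (from S2 cells) was preincubated with compound for 24 h at 4 °C in PBS with 0.01% Triton X-100. AE-147-FAM peptide was then added at 100 nM final and polarization read at ex 485/em 535 nm.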

[14] = target: T4, YAP1-TEAD4 (Homo sapiens); assay: as §1, with “GST-tagged TEAD4 (217” for “TEAD1 (209”, “434” for “426”; in short: as §2
YAP1-TEAD4 [15] = target: T2, YAP1-TEAD4; assay: as §3, with “GST-tagged TEAD4 (217” for “TEAD1 (209”, “434” for “426”, “48” for “24”, “TEAD4” for “compound”; in short: as §6
YAP1-TEAD4 [16] = target: T2, YAP1-TEAD4; assay: as §1, with “GST-tagged TEAD4 (217” for “TEAD1 (209”, “434” for “426”, “formation by measuring inhibition constant” for “formation”, “0.5 to 6” for “24”; in short: as §5
YAP1-TEAD4 [17] = target: T2, YAP1-TEAD4; assay: as §3, with “GST-tagged TEAD4 (217” for “TEAD1 (209”, “434” for “426”, “6” for “24”, “TEAD4” for “compound”; in short: as §6
YAP1-TEAD4 [18] = target: T2, YAP1-TEAD4; assay: as §3, with “GST-tagged TEAD4 (217” for “TEAD1 (209”, “434” for “426”, “0.5” for “24”, “TEAD4” for “compound”; in short: as §6
[19] = target: T5, TEAD2-YAP1 (Homo sapiens); assay: as §1, with “TEAD2 (217” for “TEAD1 (209”, “447” for “426”; in short: as §2
[20] = target: T4, YAP1-TEAD4 (Homo sapiens); assay: (§7) Covalent inhibition of GST-tagged TEAD4 (217 to 434 residues) (unknown origin) expressed in Escherichia coli BL21 (DE3) cells/FAM-labelled YAP1 (60 to 99 residues)(unknown origin) protein-protein interaction assessed as second protein-compound adduct formation at 100 uM incubated for 24 hrs at 4 degree C followed by mass spectrometry analysis; in short: as §2
[21] = target: T5, TEAD2-YAP1 (Homo sapiens); assay: as §3, with “TEAD2 (217” for “TEAD1 (209”, “447” for “426”, “interaction assessed as maximum inhibition at 50 uM” for “interaction”; in short: as §4
[22] = target: T4, YAP1-TEAD4 (Homo sapiens); assay: as §3, with “GST-tagged TEAD4 (217” for “TEAD1 (209”, “434” for “426”, “interaction assessed maximum inhibition” for “interaction”, “0.5” for “24”, “TEAD4” for “compound”; in short: as §6
[23] = target: T4, YAP1-TEAD4 (Homo sapiens); assay: as §7, with “additional” for “second”; in short: as §2
[24] = as §3, with “GST-tagged TEAD4 C367S mutant” for “TEAD1 (209 to 426 residues)”, “TEAD4 C367S mutant” for “compound”; design: species or system Homo sapiens; in short: as §4
[25] = target: T1, Transcriptional coactivator YAP1/Transcriptional enhancer factor TEF-1 (Homo sapiens); assay: as §3, with “interaction assessed as maximum inhibition at 50 uM” for “interaction”; in short: as §4
[26] = target: T3, TEAD3-YAP1 (Homo sapiens); assay: as §1, with “TEAD3 (210” for “TEAD1 (209”, “427” for “426”; in short: as §2

Structure (SMILES)	inhibition [1]	IC50 (TEAD2-YAP1) [µM]	IC50 (YAP1-TEAD4 [3]) [µM]	inhibition [4]	Imax [5] [%]	Ratio [6] [M⁻¹ s⁻¹]	inhibition (Homo sapiens [7])	inhibition (Homo sapiens [8])	Imax [9] [%]	inhibition [10]	Imax [12] [%]	T1/2 [13] [h]	inhibition (S2)	percent protein-compound adduct formation [14] [%]	IC50 (YAP1-TEAD4 [15]) [µM]	Ki (YAP1-TEAD4 [16]) [µM]	IC50 (YAP1-TEAD4 [17]) [µM]	IC50 (YAP1-TEAD4 [18]) [µM]	percent second protein-compound adduct [20] [%]	Imax [21] [%]	other results
O=C(CCl)NCCSc1ccc(Cl)cc1	Active	86.7	1.4	inactive	35	1.6	inactive														IC50 [2]: 182 µM
O=C(Nc1ccccc1)C1CCN(C(=O)CCl)CC1	Active		22.8	inactive	41	28.1		inactive	33	inactive	33	0.1	inactive	100	4.7	94	38.1				inhibition [11]: inactive
Cc1ccc(C2=NN(C(=O)CCl)C(c3ccco3)C2)cc1 (stereo unspecified)	Active	2.3	2.2	inactive	40	13.5	inactive	inactive	35	inactive	35		inactive	85	1.4		5.9	18.1	15	29	inhibition [19]: Active; Imax [22]: 35%
CCS(=O)(=O)Oc1ccc(CN(Cc2ccc(F)cc2)C(=O)CCl)cc1	Active	22	4.2	inactive	37	1.3	inactive	inactive	38	inactive	38	3.3	inactive	46	5.3	45.8	54.5		11	22	percent protein-compound adduct formation [23]: 20%
COc1ccccc1CN(C(=O)CCl)C(C(=O)NC1CCCCC1)c1ccncc1 (stereo unspecified)			20.7		100								inactive								IC50 [24]: 27.9 µM
NC(=O)c1oc2ccccc2c1NC(=O)CCl	100%	254	0.9	inactive	35	0.3	inactive											40			IC50 [2]: 3 µM; Imax [25]: 31%
O=C(NCCc1ccccc1)C(c1cccs1)N(C(=O)CCl)c1cccc(Cl)c1 (stereo unspecified)	Active		1.4	inactive	31	5.1	inactive	inactive	37	inactive	37	2.2	inactive	55	0.9	17.3	4.6	9.7	18		inhibition [11]: inactive; percent protein-compound adduct formation [23]: 17%; Imax [22]: 37%
CCOc1ccc(S(=O)(=O)N2CCN(C(=O)CCl)CC2)cc1	Active	46.5	11.1	inactive	44	2.4		inactive	45		45		inactive	100	19.4		56.3			14	
COc1cccc(C2CC(Cc3cccs3)=NN2C(=O)CCl)c1OC (stereo unspecified)	Active	3.1	3.3	inactive	48	8.3	inactive	inactive	53	inactive	53	0.6	inactive	78	2.6	37.7	10.2	23.6	15	35	inhibition [19]: Active; inhibition [26]: Active; Imax [22]: 53%
